Publication PMC4263960 (Pediatric blood & cancer, 2013)
Like-named read-outs stand apart in the source and are kept apart here.

Columns and labels:
BT-12 cell line = test: DIMSCAN in vitro cytotoxicity testing, BT-12; type: cell-based
Procedure, shortened: (§1)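 Test compound incubated with cells of a 24-line pediatric cancer panel for 96 h at 0.1 nM to 1 μM, then assessed by DIMSCAN. Relative IC50 (rIC50) derived per line. Panel comparison value is the panel rIC50 divided by the rIC50 of each cell line.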

CHLA-9 cell line = test: DIMSCAN in vitro cytotoxicity testing, CHLA-9; type: cell-based
Procedure, shortened: as §1

CHLA-10 cell line = test: DIMSCAN in vitro cytotoxicity testing, CHLA-10; type: cell-based
Procedure, shortened: as §1

NB-EBc1 cell line = test: DIMSCAN in vitro cytotoxicity testing, NB-EBc1; type: cell-based
Procedure, shortened: as §1

CCRF-CEM cell line = test: DIMSCAN in vitro cytotoxicity testing, CCRF-CEM; type: cell-based; conditions: for IC50: Homo sapiens, CCRF-CEM, 96 h
Procedure, shortened: as §1

BT-29 rhabdoid xenograft = test: PPTP in vivo xenograft testing, BT-29; parameters: species or system mice
KT-10 Wilms xenograft = test: PPTP in vivo xenograft testing, KT-10; parameters: species or system mice
EW5 Ewing xenograft = test: PPTP in vivo xenograft testing, EW5; parameters: species or system mice
[1] = system: Rh10 ALV rhabdomyosarcoma xenograft; test: PPTP in vivo xenograft testing, Rh10; parameters: species or system mice
[2] = system: Rh28 ALV rhabdomyosarcoma xenograft; test: PPTP in vivo xenograft testing, Rh28; parameters: species or system mice
[3] = system: Rh30 ALV rhabdomyosarcoma xenograft; test: PPTP in vivo xenograft testing, Rh30; parameters: species or system mice
[4] = 1 mg/kg IP Q4Dx3 repeated at Day 21

In the case of C=C1C[C@@H]2CC[C@@]34C[C@H]5O[C@H]6[C@@H](O3)[C@H]3O[C@H](CC[C@@H]3O[C@H]6[C@H]5O4)CC(=O)C[C@@H]3[C@@H](OC)[C@@H](C[C@H](O)CN)O[C@H]3C[C@H]3O[C@@H](CC[C@@H]1O2)C[C@@H](C)C3=C [Eribulin], the “Panel rIC50/Line rIC50” value (BT-12 cell line; BT-12) is reported as 1.83, the Relative in/out% (BT-12 cell line; BT-12) is reported as −74% and the “Ymin % (observed)” value (BT-12 cell line; BT-12) is reported as 2.12%. For the same molecule, the IC50 (BT-12 cell line; Homo sapiens, BT-12, 96 h, read-out: rIC50) was 0.15 nM, the IC50 (CHLA-9 cell line; 96 h, read-out: rIC50) was 0.16 nM and the “Panel rIC50/Line rIC50” value (CHLA-9 cell line; CHLA-9) was 1.68. The Relative in/out% (CHLA-9 cell line; CHLA-9) was −49%, the “Ymin % (observed)” value (CHLA-9 cell line; CHLA-9) was 1.82% and the IC50 (CHLA-10 cell line; 96 h, read-out: rIC50) was 0.11 nM. The “Panel rIC50/Line rIC50” value (CHLA-10 cell line; CHLA-10) was 2.58, the Relative in/out% (CHLA-10 cell line; CHLA-10) was −28% and the “Ymin % (observed)” value (CHLA-10 cell line; CHLA-10) was 4.54%. The IC50 (NB-EBc1 cell line; 96 h, read-out: rIC50) was 14.8 nM, the “Panel rIC50/Line rIC50” value (NB-EBc1 cell line; NB-EBc1) was 0.02 and the Relative in/out% (NB-EBc1 cell line; NB-EBc1) was −92%. For the same molecule, the “Ymin % (observed)” value (NB-EBc1 cell line; NB-EBc1) was 1.76%, the “Panel rIC50/Line rIC50” value (CCRF-CEM cell line; CCRF-CEM (1)) was 0.17 and the Relative in/out% (CCRF-CEM cell line; CCRF-CEM (1)) was −100%. For the same molecule, the “Ymin % (observed)” value (CCRF-CEM cell line; CCRF-CEM (1)) was 0.01%, the “Panel rIC50/Line rIC50” value (CCRF-CEM cell line; CCRF-CEM (2)) was 0.14 and the Relative in/out% (CCRF-CEM cell line; CCRF-CEM (2)) was −100%. The “Ymin % (observed)” value (CCRF-CEM cell line; CCRF-CEM (2)) was 0.02%, the IC50 (CCRF-CEM cell line; read-out: rIC50, CCRF-CEM (1) ALL) was 1.62 nM and the IC50 (CCRF-CEM cell line; read-out: rIC50, CCRF-CEM (2) ALL) was 1.88 nM. For the same molecule, the Response activity (BT-29 rhabdoid xenograft; 1 mg/kg IP) was “Int (intermediate activity by a score of ≥2 but <6)”, the T/C volume activity (BT-29 rhabdoid xenograft; 1 mg/kg IP) was “Low (Low activity = T/C >0.45)” and the “EFS T/C” value (BT-29 rhabdoid xenograft; [4]) was >1.6. For the same molecule, the “Median final RTV (CD45%)” value (BT-29 rhabdoid xenograft; [4]) was >4, the “Tumor volume T/C” value (BT-29 rhabdoid xenograft; 1 mg/kg IP, Day 21 or earlier) was 0.65 and the EFS activity (KT-10 Wilms xenograft; 1 mg/kg IP) was “High (High activity requires: (a) an EFS T/C >2; (b) a significant difference in EFS distributions, and (c) a net reduction in median tumor volume for animals in the treated group at the end of treatment as compared to at treatment initiation)”. The Response activity (KT-10 Wilms xenograft; 1 mg/kg IP) was “High (A high level of activity is indicated by a score of 6 or more)”, the T/C volume activity (KT-10 Wilms xenograft; 1 mg/kg IP) was “High (High activity = T/C ≤0.15)” and the “EFS T/C” value (KT-10 Wilms xenograft; [4]) was >3.7. For the same molecule, the “Median final RTV (CD45%)” value (KT-10 Wilms xenograft; [4]) was 0.0, the “Tumor volume T/C” value (KT-10 Wilms xenograft; 1 mg/kg IP, Day 21 or earlier) was 0.01 and the EFS activity (EW5 Ewing xenograft; 1 mg/kg IP) was “Int (Intermediate activity = criteria (a) and (b) above, but not having a net reduction in median tumor volume for treated animals at the end of the study)”. For the same molecule, the Response activity (EW5 Ewing xenograft; 1 mg/kg IP) was “Int (intermediate activity by a score of ≥2 but <6)”, the T/C volume activity (EW5 Ewing xenograft; 1 mg/kg IP) was “High (High activity = T/C ≤0.15)” and the “EFS T/C” value (EW5 Ewing xenograft; [4]) was 3.3. The “Median final RTV (CD45%)” value (EW5 Ewing xenograft; [4]) was >4, the Time to event (EW5 Ewing xenograft; [4]) was 41.3 and the “Tumor volume T/C” value (EW5 Ewing xenograft; 1 mg/kg IP, Day 21 or earlier) was 0.13. The EFS activity ([1]; 1 mg/kg IP) was “High (High activity requires: (a) an EFS T/C >2; (b) a significant difference in EFS distributions, and (c) a net reduction in median tumor volume for animals in the treated group at the end of treatment as compared to at treatment initiation)”, the Response activity ([1]; 1 mg/kg IP) was “High (A high level of activity is indicated by a score of 6 or more)” and the T/C volume activity ([1]; 1 mg/kg IP) was “High (High activity = T/C ≤0.15)”. The “EFS T/C” value [1, 4] was >3.8, the “Median final RTV (CD45%)” value [1, 4] was 0.0 and the “Tumor volume T/C” value ([1]; 1 mg/kg IP, Day 21 or earlier) was 0.08. The EFS activity ([2]; 1 mg/kg IP) was “High (High activity requires: (a) an EFS T/C >2; (b) a significant difference in EFS distributions, and (c) a net reduction in median tumor volume for animals in the treated group at the end of treatment as compared to at treatment initiation)”, the Response activity ([2]; 1 mg/kg IP) was “High (A high level of activity is indicated by a score of 6 or more)” and the T/C volume activity ([2]; 1 mg/kg IP) was “Int (Intermediate activity = T/C ≤0.45 but >0.15)”. The “EFS T/C” value [2, 4] was >2.4, the “Median final RTV (CD45%)” value [2, 4] was 0.0 and the “Tumor volume T/C” value ([2]; 1 mg/kg IP, Day 21 or earlier) was 0.29. For the same molecule, the EFS activity ([3]; 1 mg/kg IP) was “High (High activity requires: (a) an EFS T/C >2; (b) a significant difference in EFS distributions, and (c) a net reduction in median tumor volume for animals in the treated group at the end of treatment as compared to at treatment initiation)”, the Response activity ([3]; 1 mg/kg IP) was “High (A high level of activity is indicated by a score of 6 or more)” and the T/C volume activity ([3]; 1 mg/kg IP) was “High (High activity = T/C ≤0.15)”. The “EFS T/C” value [3, 4] was >3.8.
